Data from ChEMBL document CHEMBL4138193, “Novel indole and triazole based hybrid molecules exhibit potent anti-adipogenic and antidyslipidemic activity by activating Wnt3a/β-catenin pathway” (Eur J Med Chem, 2018).
Active and inactive are the calls of the source. No cut-off for these calls is given here.

Tests used:
3T3-L1 [1] = assay: Induction of Wnt5a mRNA expression in mouse 3T3L1 cells at 20 uM by qRT-PCR analysis; assay type: functional, cell-based
Method in brief: (§1)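 3T3-L1 cells induced with MDI differentiation medium with or without 20 µM. RNA isolated with TRIzol and 500 ng reverse-transcribed to cDNA for real-time PCR. n=3 with triplicates, mean ± SD; one-way ANOVA with Bonferroni post-test.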

Syrian golden hamster [2] = assay: Effect on serum HDL level in high fat diet-induced dyslipidemia Syrian Golden hamster model at 100 mg/kg, po administered for 1 week followed by overnight fasting post last dose by clinical bio-analyzer analysis; assay type: ADME, organism-based, Mesocricetus auratus; conditions: in vivo, 168 h
Method in brief: (§2)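 Male Syrian Golden hamsters (8-10 weeks, 100-120 g), 4 per group, given 45% kCal high fat diet for 4 days, then HFD plus oral dosing in 0.5% w/v NaCMC for one week. After an overnight fast, blood was taken from the retro-orbital plexus under anesthesia and serum was analysed on a clinical bio-analyzer. Mean ± SEM; one-way ANOVA with Bonferroni post-test.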

Syrian golden hamster [3] = assay: Anti-dyslipidemic activity in high fat diet-induced dyslipidemia Syrian Golden hamster model assessed as reduction in serum triglycerides levels at 100 mg/kg, po administered for 1 week followed by overnight fasting post last dose by clinical bio-analyzer analysis; assay type: functional, organism-based; conditions: Mesocricetus auratus; method in brief: as §2
3T3-L1 [4] = assay: Upregulation of wnt3a mRNA expression in mouse 3T3L1 cells at 20 uM by qRT-PCR analysis; assay type: functional, cell-based; method in brief: as §1
3T3-L1 [5] = assay: Cell cycle arrest in mouse 3T3L1 cells assessed as reduction in accumulation at S phase at 10 to 20 uM after 16 hrs by propidium iodide-staining based flow cytometry; assay type: functional
Method in brief: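 Confluent 3T3-L1 preadipocytes given differentiation medium (0.5 mM IBMX, 5 µg/ml insulin, 250 nM dexamethasone) with 10 or 20 µM for 16 and 24 hr. Cells trypsinized, fixed in ice-cold 70% ethanol for 2 hr, stained with propidium iodide (40 µg/ml in RNase A buffer, 30 min, room temperature). Flow cytometry gave the fractions in G1, S and G2/M; three independent experiments.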

Mus musculus = species: Mus musculus; assay: Activation of Wnt3a/beta-catenin in mouse 3T3L1 cells assessed as down-regulation of cyclinE expression at 20 uM after 16 to 24 hrs by Western blot analysis; assay type: cell-based

Question: Which results are given for `Cc1ccc(S(=O)(=O)N(Cc2cn(Cc3cccc(F)c3F)nn2)Cc2cn(S(=O)(=O)c3ccc(C)cc3)c3ccccc23)cc1`?
Answer: Activity (3T3-L1 [1]): inactive; Activity (Syrian golden hamster [2]): Non-Toxic; Activity (Syrian golden hamster [3]): Active; Activity (3T3-L1 [4]): Active; Activity (3T3-L1 [5]): Active; Activity (Mus musculus): Active
